The values below come from ChEMBL document CHEMBL1149300, “Novel retinoic acid metabolism blocking agents endowed with multiple biological activities are efficient growth inhibitors of human breast and prostate cancer cells in vitro and a human breast tumor xenograft in nude mice” (J Med Chem, 2004).

Active and inactive are the calls of the source. The rule behind the calls is not given here.

The test system of series [1] is MCF7. Nature of the series: Antiproliferative effect against human MCF7 cells. It is filed as functional, cell-based. In outline: (§1)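 MCF-7 (IMEM, 5% FBS) or T47D (RPMI 1640, 10% FBS) cells, 1 × 10^4 per well, adhered ~18 h, then exposed to 0.0001-10 µM drug (ethanol) for 6 days with media and drug renewed on day 4. MTT for 2 h, formazan dissolved in DMSO, A540. Triplicate wells, 2-3 experiments; IC50 by nonlinear regression.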

The species entered for series [2] is Mesocricetus auratus. Nature of the series: (§2) Inhibition of ATRA hydroxylase in Syrian golden hamster liver microsome assessed ATRA metabolism using [11.12-3H]-ATRA. It is filed as microsomes. In outline: (§3)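 Microsomes from male Syrian golden hamster liver, or from T47D cells pretreated with 1 µM ATRA. Incubation in 0.1 M phosphate buffer pH 7.4 with NADPH, MgCl2 and BSA, inhibitor in DMSO; 3 min preincubation at 37 °C, then [11,12-3H]-ATRA for 30 min at 37 °C under oxygen. Ethyl acetate extraction, reverse-phase HPLC with radiometric detection; percent polar metabolites; IC50 from dose-response curves.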
(In general: Microsomes from liver hold many membrane-bound enzymes, among them those of drug oxidation.)

For series [3], the system named is MDA-MB-231. Description: Growth inhibition of human MDA-MB-231 cells up to 10 uM after 6 days by MTT assay. It is filed as functional, cell-based. (In general: Formazan colour is commonly taken as a measure of viable cells.)
Series [4] relates to MCF7. Description: Reduction of tumor growth in MCF7 cells xenografted ovariectomized mouse at 0.033 mmol/kg, sc for 6 weeks relative to control. It is filed as functional. In outline:
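Female ovariectomized nude mice received estrogen pellets. MCF-7 cells (2 × 10^6 in Matrigel) were injected sc into both flanks and grown 4-5 weeks to 200-300 mm3. Groups of n = 5 were dosed sc once daily, 6 days/week for 6 weeks, vehicle 0.3% HPC, 200 µL. Tumors were measured weekly by caliper, volume = (4/3)πr1²r2, and change was compared with vehicle controls.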

Series [5] has as its system MCF7. Description: Growth inhibition of human MCF7 cells after 6 days by MTT assay. The conditions noted are these: MCF7, 144 h. Type of series: functional, cell-based. In outline:
as §1

Series [6] relates to PC-3. Nature of the series: Growth inhibition of human PC3 cells after 6 days by MTT assay. Type of series: functional, cell-based. The conditions noted are these: PC-3, 144 h. The gist of the method:
(§4)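 LNCaP cells (1 × 10^4) on poly-L-lysine-coated wells, attached 36 h; PC-3 cells (1 × 10^4), uncoated, attached 24 h; both in RPMI 1640. Treated with a concentration range of drug for 6 days, medium changed every 3 days. MTT read-out at 540 nm; IC50 by nonlinear regression from at least two experiments.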

Series [7] has as its system LNCaP. Nature of the series: Growth inhibition of human LNCaP cells after 6 days by MTT assay. The conditions noted are these: 144 h. Type of series: functional, cell-based. In outline:
as §4

In series [8] the test system is T47D. Description: Growth inhibition of human T47D cells after 6 days by MTT assay. Type of series: functional, cell-based. The conditions noted are these: 144 h. The gist of the method:
as §1

A short description of series [9]: Displacement of [11,12-3H]ARTA from RARgamma. Further details: species or system Homo sapiens. The gist of the method: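 Recombinant S-Tag RARα, RARβ or RARγ fusion protein extracts (10-30 µg/mL total protein) in HEPES pH 7.9 binding buffer. Incubated with 1 nM [3H]all-trans-RA and 0-500 nM test compound for 3 h at 27 °C. Nonspecific binding measured with a 200-fold excess of unlabeled RA; IC50 from dose-response curves, at least two experiments.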

Series [10] can be described thus: as §2. It is filed as microsomes, Mesocricetus auratus. The gist of the method:
as §3

The target of series [11] is T1, Cytochrome P450 26A1 (Homo sapiens, UniProt O43174).
T1 sequence (O43174 whole entry): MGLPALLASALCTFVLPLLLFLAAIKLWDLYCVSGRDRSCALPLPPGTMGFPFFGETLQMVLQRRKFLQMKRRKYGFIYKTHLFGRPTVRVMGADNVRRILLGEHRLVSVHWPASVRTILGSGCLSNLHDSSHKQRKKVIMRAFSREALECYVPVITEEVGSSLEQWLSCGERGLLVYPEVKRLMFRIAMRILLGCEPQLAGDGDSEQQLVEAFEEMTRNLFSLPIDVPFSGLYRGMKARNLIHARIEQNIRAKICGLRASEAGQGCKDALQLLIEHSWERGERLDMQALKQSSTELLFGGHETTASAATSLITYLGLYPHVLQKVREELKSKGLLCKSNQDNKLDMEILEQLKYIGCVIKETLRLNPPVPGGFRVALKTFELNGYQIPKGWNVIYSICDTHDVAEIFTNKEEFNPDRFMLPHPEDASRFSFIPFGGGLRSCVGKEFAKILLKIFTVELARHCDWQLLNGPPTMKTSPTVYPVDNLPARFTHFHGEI
Description: Inhibition of ATRA-induced CYP26 in human T47D cells assessed as ATRA metabolism using [11.12-3H]-ATRA up to 10 uM. It is filed as functional, cell-based. The gist of the method: (§5)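 Cells seeded at 1 × 10^6 per well and pretreated with 1 µM ATRA for 12-15 h to induce CYP26. After washing, they were incubated 5 h with inhibitor (0.0001-10 µM) plus 0.001 µM [11,12-3H]-ATRA; stocks were in 95% ethanol. […] IC50 was taken from dose-response curves.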

In series [12] the target is T1, Cytochrome P450 26A1. Description: Inhibition of ATRA-induced CYP26 in human MCF7 cells assessed as ATRA metabolism using [11.12-3H]-ATRA up to 10 uM. It is filed as functional, cell-based. The gist of the method:
as §5

For series [13], the target named is T2, Retinoic acid receptor alpha (Homo sapiens, UniProt P10276).
T2 sequence (P10276 whole entry): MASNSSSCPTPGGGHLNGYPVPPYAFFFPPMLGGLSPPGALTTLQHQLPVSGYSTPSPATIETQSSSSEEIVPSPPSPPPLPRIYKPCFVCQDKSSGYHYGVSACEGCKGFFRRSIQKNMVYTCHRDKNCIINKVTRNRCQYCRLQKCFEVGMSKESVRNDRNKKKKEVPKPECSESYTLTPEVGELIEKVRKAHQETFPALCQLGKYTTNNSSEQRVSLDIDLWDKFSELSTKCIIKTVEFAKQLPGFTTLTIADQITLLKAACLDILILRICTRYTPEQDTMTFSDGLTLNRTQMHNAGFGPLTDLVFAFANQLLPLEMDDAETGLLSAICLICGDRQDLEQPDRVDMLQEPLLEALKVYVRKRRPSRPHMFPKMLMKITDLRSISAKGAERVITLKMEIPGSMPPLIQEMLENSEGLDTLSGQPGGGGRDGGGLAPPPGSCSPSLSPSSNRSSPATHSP
Nature of the series: Displacement of [11,12-3H]ARTA from RARalpha. In outline: (§6)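 Recombinant S-Tag RARα, RARβ or RARγ fusion protein extracts (10-30 µg/mL total protein) in HEPES pH 7.9 binding buffer. Incubated with 1 nM [3H]all-trans-RA and 0-500 nM test compound for 3 h at 27 °C.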

For series [14], the target named is T3, Retinoic acid receptor beta (Homo sapiens, UniProt P10826).
T3 sequence (P10826 whole entry): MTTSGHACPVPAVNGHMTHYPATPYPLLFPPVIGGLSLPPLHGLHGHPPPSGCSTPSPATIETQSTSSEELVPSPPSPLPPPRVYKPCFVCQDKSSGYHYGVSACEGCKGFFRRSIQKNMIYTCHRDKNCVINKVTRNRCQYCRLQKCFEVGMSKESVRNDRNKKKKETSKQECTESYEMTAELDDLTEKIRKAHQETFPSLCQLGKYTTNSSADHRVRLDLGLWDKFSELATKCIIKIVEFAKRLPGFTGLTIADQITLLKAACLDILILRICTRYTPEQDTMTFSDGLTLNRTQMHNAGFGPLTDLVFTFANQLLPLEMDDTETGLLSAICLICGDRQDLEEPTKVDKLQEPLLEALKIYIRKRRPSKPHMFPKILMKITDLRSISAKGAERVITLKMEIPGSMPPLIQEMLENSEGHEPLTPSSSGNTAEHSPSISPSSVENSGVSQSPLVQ
Nature of the series: Displacement of [11,12-3H]ARTA from RARbeta. In outline:
as §6

Series [15] deals with T1, Cytochrome P450 26A1. Nature of the series: Inhibition of ATRA-induced CYP26 in human MCF7 cells assessed ATRA as metabolism using [11.12-3H]-ATRA. It is filed as functional, cell-based. The gist of the method: (§7)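 MCF-7 or T47D cells (1 × 10^6 per well) induced with 1 µM ATRA for 12-15 h, washed, then given inhibitor (0.0001-10 µM, ethanol stock) plus 0.001 µM [11,12-3H]-ATRA for 5 h. Media and cells extracted with ethyl acetate; metabolites measured by reverse-phase HPLC with radiometric detection; IC50 from dose-response curves.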

The subject of series [16] is MCF7. Description: Induction of apoptosis in human MCF7 cells at 1 uM for 6 days by TUNEL assay. Type of series: functional, cell-based. In outline:
(§8)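 MCF-7 or T47D cells exposed to 1 µM compound for 6 days, then trypsinized, fixed in 1% paraformaldehyde and stored in 70% ethanol at -20 °C overnight. TdT/BrdUTP labeling (APO-BRDU TUNEL), fluorescein anti-BrdU plus PI/RNase stain; apoptotic cells counted by flow cytometry.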

Series [17] addresses T1, Cytochrome P450 26A1. Description: Inhibition of ATRA-induced CYP26 in human T47D cells assessed as ATRA metabolism using [11.12-3H]-ATRA. Type of series: functional, cell-based. The gist of the method:
as §7

For series [18], the target named is T1, Cytochrome P450 26A1. Nature of the series: Inhibition of ATRA-induced CYP26 in human T47D cell microsome assessed as ATRA metabolism using [11.12-3H]-ATRA. Type of series: functional, microsomes. In outline:
as §3

The subject of series [19] is T47D. Description: Induction of apoptosis in human T47D cells at 1 uM for 6 days by TUNEL assay. It is filed as functional, cell-based. In outline: as §8
Series [20] concerns LNCaP. Nature of the series: Induction of cell differentiation in human LNCaP cells after 6 days. It is filed as functional, cell-based. In outline:
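LNCaP cells given 1 µM compound, alone or with 1 µM ATRA, for 6 days. Lysates (50 µg) run on 10% SDS-PAGE and Western blotted with anti-cytokeratin 8/18, β-actin as control. ECL detection; band intensity by densitometry taken as the differentiation marker.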

Regarding `CC1=C(/C=C/C(C)=C/C=C/C(C)=C/C(=O)O)C(C)(C)CCC1` [TRETINOIN], the IC50 in series [1] turned out to be 584 nM; in [5], 580 nM; in [6], 2000 nM; in [7] it was 10000 nM; in series [8] it was 6 nM; in [9], 10 nM. Further, the Km in [2] stood at 0.16 µM. Moreover, the result in series [3] and in [4] (Homo sapiens) was inactive.

Take `Clc1cccc(C(c2ccc3[nH]cnc3c2)n2ccnc2)c1` (centres undefined) [LIAROZOLE]: the IC50 in [10] is 6000 nM. Moreover, the Activity entry in [11] and in [12] was “Not Active” each time.

Turning to `CC1=C(/C=C/C(C)=C/C=C/C(C)=C/C(=O)O)C(C)(C)CCC1n1ccnc1` (racemic), the IC50 in series [10] was 2.33 nM; in series [13] it was 20 nM; in series [5], 490 nM; in series [6], 7700 nM; in series [14], 175 nM; in series [7], 10000 nM. Further, the IC50 in series [15] worked out at 10.9 nM; in [8], 3 nM; in series [17], 6.3 nM; in series [18], 2.4 nM; in [9], 45 nM. In series [10], this compound had a Ki of 0.22 nM. In addition, the result in series [3] was inactive. This compound also showed an Activity in series [4] of 85.2%. Besides, the result in [16], in series [19] and in series [20] was Active.

In general, IC50 refers to the concentration at which inhibition is half-maximal. A word on the Km: it is the concentration of substrate that gives half-maximal velocity. Broadly, the Ki is the dissociation constant of the complex between target and ligand, obtained from inhibition or displacement.
